Calls of active or inactive are those of the source.
Assays:
[1] = system: T98G; experiment: Induction of apoptosis in human T98G cells assessed as increase in caspase-3 expression level at 20 uM after 24 hrs by Western blot analysis; type: functional, cell-based
Summary of the method: (§1)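 T98G exposed to 20 μM for various times (0−48 h), NAC 5 mM where stated. Total lysates, or digitonin-permeabilized cytosolic and mitochondrial fractions (10000g, 15 min, 4 °C) for cytochrome c, blotted for caspase-3, caspase-9, PARP (1:1000), Bcl-2 (1:500), cytochrome c; β-actin loading control; ECL detection. Three experiments.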

[2] = system: T98G; experiment: Induction of apoptosis in human T98G cells assessed as caspase activation at 20 uM after 24 hrs pretreated with 25 uM pancaspase inhibitor Z-VAD-FMK; type: functional, cell-based
Summary of the method: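 T98G pretreated with Z-VAD-FMK (25 μM), then exposed to test agent; apoptotic (hypodiploid) nuclei quantified by propidium iodide flow cytometry. Means ± SEM, three experiments in triplicate.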

[3] = system: T98G; experiment: Induction of apoptosis in human T98G cells assessed as decrease in Bcl-2 expression at 20 uM after 48 hrs by Western blot analysis; type: functional, cell-based; summary of the method: as §1
[4] = system: U-87 MG; experiment: Induction of cell cycle arrest in human U87MG cells assessed as accumulation at G2/M phase at 1 to 20 uM after 48 hrs by flow cytometric analysis; type: functional, cell-based; conditions: U-87MG ATCC
Summary of the method: (§2)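 2 × 10^5 cells per dish exposed 48 h (1−20 μM per legend); harvested, fixed in cold 70% ethanol at −20 °C, stained with propidium iodide plus RNase A (100 U/mL) 30 min at room temperature; percentage in G1, S, G2/M by flow cytometry. Three experiments in triplicate.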

[5] = system: T98G; experiment: Induction of apoptosis in human T98G cells assessed as increase in ROS production at 20 uM after 24 hrs by DCFH-DA staining-based flow cytometric analysis; type: functional, cell-based
Summary of the method: (§3)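 T98G incubated with 20 μM, with or without 5 mM NAC pretreatment, for 5−120 min or 24 h; washed, resuspended at 2 × 10^5 cells/mL in HBSS with 10 μM DCFH-DA, 20 min at 37 °C; DCF fluorescence read by flow cytometry (FL1), also viewed by fluorescence microscopy.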

[6] = system: T98G; experiment: Induction of apoptosis in human T98G cells assessed as increase in ROS production at 20 uM after 48 hrs by DCFH-DA staining-based flow cytometric analysis in presence of 5 mM NAC; type: functional, cell-based
[7] = system: T98G; experiment: Induction of apoptosis in human T98G cells at 20 uM after 48 hrs by flow cytometric analysis pretreated with 5 uM JNK inhibitor SP600125 for 1 hr; type: functional, cell-based
Summary of the method: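 T98G pretreated with PD98059 (20 μM, 30 min), SB203580 (5 μM, 1 h) or SP600125 (5 μM, 1 h), then exposed to 20 μM for 48 h; hypodiploid nuclei quantified by propidium iodide flow cytometry. Means ± SEM, three experiments in triplicate.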

[8] = system: U-87 MG; experiment: Induction of apoptosis in human U87MG cells at 50 uM after 48 hrs by propidium iodide staining based flow cytometric analysis; type: functional, cell-based; conditions: U-87MG ATCC
Summary of the method: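 Cells treated 1−50 μM for 24 or 48 h, washed in PBS, resuspended in 0.1% sodium citrate, 0.1% Triton X-100, 50 μg/mL propidium iodide, 30 min at 4 °C in dark. Nuclei analyzed by flow cytometry, DNA on log scale, debris gated out; percent hypodiploid (sub-G1) nuclei reported. Three experiments in triplicate.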

[9] = system: T98G; experiment: Induction of apoptosis in human T98G cells assessed as increase in ROS production at 20 uM after 48 hrs by DCFH-DA staining-based flow cytometric analysis in presence of 10 uM ascorbic acid; type: functional, cell-based
[10] = system: T98G; experiment: Induction of apoptosis in human T98G cells assessed as increase in ROS production at 20 uM measured every 5 mins for 5 to 120 mins by DCFH-DA staining-based flow cytometric analysis; type: functional, cell-based; summary of the method: as §3
[11] = system: T98G; experiment: Induction of apoptosis in human T98G cells assessed as increase in ROS production at 20 uM after 24 hrs by DCFH-DA staining-based flow cytometric analysis in presence of 5 mM NAC; type: functional, cell-based; summary of the method: as §3
[12] = system: T98G; experiment: Induction of apoptosis in human T98G cells assessed as increase in mitochondrial depolarization at 20 uM after 4 hrs by […] fluorescence analysis; type: functional, cell-based
Summary of the method: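 T98G treated with 20 μM for 4−24 h (NAC 5 mM where stated), then loaded with 5 nM TMRE for 30 min at 37 °C; fluorescence by flow cytometry (FL-2); percentage of cells with depolarized mitochondria reported. Three experiments in triplicate (n = 3 for NAC set).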

[13] = Cytotoxicity against normal human astrocytes assessed as decrease in cell viability after 48 hrs by MTT assay; type: cell-based; conditions: astrocyte
Summary of the method: (§4)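 Cells (T98G, U87-MG, NHA; 3 × 10^4 per well) plated, next day exposed to serial dilutions (1−50 μM) for 48 h at 37 °C, 5% CO2. MTT (5 mg/mL) added for 3 h; crystals solubilized in 50% DMF/20% SDS pH 4.5; OD at 620 nm. Viability = % of DMSO (0.1% final) controls. Means ± SEM, three experiments in triplicate.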

[14] = system: T98G; experiment: Anticancer activity against human T98G cells assessed as decrease in cell viability at 50 uM after 48 hrs by MTT assay; type: functional; summary of the method: as §4
[15] = system: T98G; experiment: Induction of apoptosis in human T98G cells assessed as cleavage PARP protein level at 20 uM after 24 hrs by Western blot analysis in presence of 5 mM NAC; type: functional, cell-based; summary of the method: as §1
[16] = system: U-87 MG; experiment: Induction of cell cycle arrest in human U87MG cells assessed as accumulation at S phase at 1 to 20 uM after 48 hrs by flow cytometric analysis; type: functional, cell-based; conditions: U-87MG ATCC; summary of the method: as §2
[17] = system: T98G; experiment: Induction of cell cycle arrest in human T98G cells assessed as accumulation at S phase at 1 to 20 uM after 48 hrs by flow cytometric analysis; type: functional, cell-based; summary of the method: as §2
[18] = molecular target: Mitogen-activated protein kinase; ERK1/ERK2 (Homo sapiens) (UniProt P27361+P28482); experiment: Induction of Erk1/2 phosphorylation in human T98G cells at 20 uM measured after 24 hrs by Western blot analysis in presence of 5 mM of NAC; type: cell-based
Summary of the method: (§5)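 T98G exposed to 20 μM for 5−120 min or 24 h, with or without 5 mM NAC. Lysates (Tris/deoxycholate/SDS/IGEPAL with protease and phosphatase inhibitors) immunoblotted with anti-p-ERK, ERK1/2 (1:1000), p-p38, p38; ECL detection; phospho signals normalized to total ERK1/2 or p38. Three experiments.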

[19] = system: T98G; experiment: Induction of apoptosis in human T98G cells assessed as increase in caspase-9 expression level at 20 uM after 8 hrs by Western blot analysis; type: functional, cell-based; summary of the method: as §1
[20] = Toxicity in mouse; type: organism-based; conditions: in vivo
[21] = molecular target: MAP kinase p38 (Homo sapiens) (UniProt O15264+Q15759+Q16539+P53778); experiment: Induction of p38 phosphorylation in human T98G cells at 20 uM after 30 to 60 mins for 2 hrs by Western blot analysis in presence of 5 mM NAC; type: cell-based; summary of the method: as §5
[22] = system: T98G; experiment: Induction of apoptosis in human T98G cells assessed as increase in ROS production at 20 uM measured every 5 mins for 5 to 120 mins by DCFH-DA staining-based flow cytometric analysis in presence of 5 mM NAC; type: functional, cell-based; summary of the method: as §3
[23] = system: T98G; experiment: Induction of cell cycle arrest in human T98G cells assessed as accumulation at G0/G1 phase at 1 to 20 uM after 48 hrs by flow cytometric analysis; type: functional, cell-based; summary of the method: as §2

Sequence of Mitogen-activated protein kinase; ERK1/ERK2 (Homo sapiens) (P27361 whole entry, looked up): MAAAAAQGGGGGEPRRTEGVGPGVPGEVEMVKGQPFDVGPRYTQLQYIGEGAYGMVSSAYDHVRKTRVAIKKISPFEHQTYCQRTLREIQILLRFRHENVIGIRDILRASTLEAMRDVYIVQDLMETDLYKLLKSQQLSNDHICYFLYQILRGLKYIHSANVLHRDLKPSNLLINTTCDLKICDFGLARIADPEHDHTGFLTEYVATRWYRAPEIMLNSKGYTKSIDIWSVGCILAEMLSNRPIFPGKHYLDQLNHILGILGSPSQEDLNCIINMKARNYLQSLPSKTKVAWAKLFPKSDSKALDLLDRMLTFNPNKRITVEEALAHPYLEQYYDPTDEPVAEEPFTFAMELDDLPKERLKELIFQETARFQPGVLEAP
Sequence of Mitogen-activated protein kinase; ERK1/ERK2 (Homo sapiens) (P28482 whole entry, looked up): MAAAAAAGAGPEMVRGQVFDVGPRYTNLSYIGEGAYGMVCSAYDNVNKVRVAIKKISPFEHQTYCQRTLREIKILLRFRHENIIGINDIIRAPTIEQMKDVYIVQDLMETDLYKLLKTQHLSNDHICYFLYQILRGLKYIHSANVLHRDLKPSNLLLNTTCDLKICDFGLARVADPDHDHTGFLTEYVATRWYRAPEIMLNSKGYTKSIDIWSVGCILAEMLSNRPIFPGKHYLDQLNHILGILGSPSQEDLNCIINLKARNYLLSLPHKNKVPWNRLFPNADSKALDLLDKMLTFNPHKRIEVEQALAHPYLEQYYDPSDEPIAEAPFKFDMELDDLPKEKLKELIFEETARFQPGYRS

COc1cc(O)c(CC=C(C)C)c(O)c1C(=O)/C=C/c1ccc(O)cc1 [XANTHOHUMOL]
500 mg/kg: LD50 [20]
active: Activity [1] | Activity [3] | Activity [5] | Activity [7] | Activity [8] | Activity [10] | Activity [12] | Activity [19]
70%: Activity [14]
inactive: Activity [2] | Activity [4] | Activity [6] | Activity [9] | Activity [11] | Activity [15] | Activity [16] | Activity [17] | Activity [18] | Activity [21] | Activity [22] | Activity [23]
Non-toxic: Activity [13]
